The source of these data is PubChem BioAssay.

Activity calls are given as the source filed them.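 The calls were made as follows, unless noted: active = compounds giving at least 50% inhibition in the cell-based MKP-3 phosphatase rescue imaging test; inactive = the rest.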

The nature of test [1]: inhibitors of TNFa-induced NFkB p65 translocation, primary screen, imaging, HUVEC, MLSMR starter and 10KST1 sets (AID 438;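 active = inhibition above 20% together with a positive visual image hit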;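 also: compound added about 3h40 before a 20 min TNFalpha stimulation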;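 as to inhibition: signal is the nuclear over cytoplasmic p65 intensity ratio per well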). The settings on record: HUVEC TNFa-induced p65 nuclear translocation; cell count: measured here: nuclei count (cytotoxicity indicator), at 2.08 µM; inhibition: at 2 µM, stronger effect = higher value, 0% TNFa-plus-vehicle, 100% no-TNFa wells.
Test [2] is described as follows: inhibitors of E-selectin induction by TNFa, primary screen, imaging, HUVEC, immunofluorescence, MLSMR starter and 10KST1 sets (AID 487;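 active = visually confirmed hit in the image check and inhibition above 20%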;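 as to inhibition: signal is fraction of cell area covered by stained E-selectin grains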;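 as to nuclei count: 100% = median nuclei count of all wells on the same plate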). The settings on record: HUVEC TNFalpha-induced E-selectin immunofluorescence imaging, at 2 µM; inhibition: stronger effect = higher value; nuclei count: measured here: cell number, toxicity.
Test [3] in a line: DUSP6 inhibitors restoring Erk phosphorylation by chemical complementation, primary imaging in DUSP6-transfected HeLa (AID 609).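 As to inhibition: phospho-Erk level distribution per well compared with pooled transfected vehicle control wells.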 The settings on record: HeLa MKP-3 transfected, phospho-Erk imaging KS statistic, at 10 µM, cells stimulated with TPA for 15 min.
Test [4] has as its target Dual specificity protein phosphatase 6 (Homo sapiens) (UniProt Q16828). The test is described as above. The settings on record: HeLa MKP-3 transfected, phospho-Erk imaging KS statistic; at 10 µM; stronger effect = higher value; cells stimulated with TPA for 15 min.
For test [5], the target named is Voltage-gated potassium channel subunit beta-2 (Rattus norvegicus) (UniProt P62483). Briefly: KvBeta enzyme negative modulators, primary screen, biochemical, NADPH fluorescence (AID 622;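 active = fluorescence slope higher than the sample average by over 3 SD, cut at about -0.22 in these data, passing the limit was not always enough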;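 also: slope of raw intensity against log time taken from 70 to 1610 s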). The settings on record: recombinant KvBeta, 4-cyanobenzaldehyde reduction, at 10 µM, stronger effect = higher value.
Chain of Voltage-gated potassium channel subunit beta-2 (Rattus norvegicus) (P62483 whole entry, looked up): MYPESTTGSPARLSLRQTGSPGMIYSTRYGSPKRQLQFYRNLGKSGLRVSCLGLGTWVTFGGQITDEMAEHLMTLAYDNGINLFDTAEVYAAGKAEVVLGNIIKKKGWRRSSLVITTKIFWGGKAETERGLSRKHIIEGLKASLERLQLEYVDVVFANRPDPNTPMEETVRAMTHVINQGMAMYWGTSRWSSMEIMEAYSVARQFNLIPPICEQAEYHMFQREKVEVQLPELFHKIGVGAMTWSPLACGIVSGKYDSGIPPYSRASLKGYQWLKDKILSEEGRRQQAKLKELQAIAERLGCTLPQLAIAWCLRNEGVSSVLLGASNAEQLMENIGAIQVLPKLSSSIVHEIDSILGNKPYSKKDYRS
The target is the same in test [6]. Briefly: KvBeta positive modulators, primary screen, biochemical, NADPH fluorescence (AID 623;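 active = NADPH fluorescence slope more negative than the mean of all samples by about 3 SD, 99.7% confidence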;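 also: fluorescence intensity change per second fitted from 20 to 320 s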). The settings on record: Recombinant KvBeta, NADPH fluorescence decrease slope, 10 min; at 10 µM; stronger effect = lower value.
Test [7] has as its target Alpha-2C adrenergic receptor (Homo sapiens) (UniProt P18825). Briefly: modulators of alpha2C/GIRK thallium flux, primary screen, cell-based, HEK293 alpha2C/GIRK1/2 (AID 624;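 active = fluorescence slope after compound addition differing from the mean of all screened samples at 99.7% confidence, in either direction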;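 also: slope of fluorescence ratio to pre-addition baseline per second over 15 to 24 s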). The settings on record: thallium flux BTC fluorescence, at 10 µM, actives lie on both sides.
Test [8] in a line: inhibitors of larval lipid processing in zebrafish, primary screen, whole organism, PED6 fluorescence, gall bladder and intestine (AID 686;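 active = a full or partial loss of lipid-probe fluorescence in the fish gall bladder, intestine or both, judged by eye; inactive = no fluorescence loss, or compound toxic to the fish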;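 also: larvae 5 to 7 days old with five fish per well; signal comes from phospholipase A2 cleavage of quenched PED6 carried via bile; overnight exposure to compound and PED6 before scoring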). The settings on record: Zebrafish larvae PED6 lipid processing, fluorescence scoring; screened at 20 µM (by protocol). The method, boiled down:
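Test system – live zebrafish larvae aged 5-7 days, whole organism · Buffer or medium – E3 fish medium · Reagent – quenched phospholipase substrate PED6, 100 nM final, ingested by larvae · Doses – 20 µM single dose · Incubation – overnight compound and PED6 incubation · Technique – visual fluorescence microscopy scoring of gall bladder, gut · Read-out basis – visual per-well fluorescence inhibition score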

A short description of test [9]: inhibitors of Chlamydomonas gravitaxis, primary screen, whole organism, Chlamydomonas reinhardtii, WT vs cilia-less mutant, absorbance, 96-well (AID 463189;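 active = inhibition at or above 50% relative to wild type and mutant plate controls; inactive = inhibition below 50%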;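 also: 0% = wild type cc124 cells in DMSO and 100% = ciliumless bld1 mutant cells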). The settings on record: OD600 absorbance, 2 days, at 10 µM, stronger effect = higher value.
[10] abbreviates: measured here: cell density z-score.
Where [11] appears, read: measured here: nuclear c-Myc green intensity z-score.
Where [12] appears, read: measured here: nuclear pErk red intensity z-score, stronger effect = higher value.

Chain of Alpha-2C adrenergic receptor (Homo sapiens) (P18825 whole entry, looked up): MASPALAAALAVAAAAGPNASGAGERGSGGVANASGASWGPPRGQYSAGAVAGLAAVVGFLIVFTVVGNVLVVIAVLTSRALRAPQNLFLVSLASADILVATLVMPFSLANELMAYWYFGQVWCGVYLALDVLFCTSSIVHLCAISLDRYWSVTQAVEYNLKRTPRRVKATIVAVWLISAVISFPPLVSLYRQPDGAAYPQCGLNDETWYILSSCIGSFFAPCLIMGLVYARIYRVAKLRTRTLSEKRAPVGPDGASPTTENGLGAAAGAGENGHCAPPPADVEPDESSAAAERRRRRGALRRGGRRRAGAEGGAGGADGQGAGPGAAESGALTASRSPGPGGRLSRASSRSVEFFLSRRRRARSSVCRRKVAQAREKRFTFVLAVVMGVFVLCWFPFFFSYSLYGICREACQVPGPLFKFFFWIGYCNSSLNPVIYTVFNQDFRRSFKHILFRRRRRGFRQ
Chain of Dual specificity protein phosphatase 6 (Homo sapiens) (Q16828 whole entry, looked up): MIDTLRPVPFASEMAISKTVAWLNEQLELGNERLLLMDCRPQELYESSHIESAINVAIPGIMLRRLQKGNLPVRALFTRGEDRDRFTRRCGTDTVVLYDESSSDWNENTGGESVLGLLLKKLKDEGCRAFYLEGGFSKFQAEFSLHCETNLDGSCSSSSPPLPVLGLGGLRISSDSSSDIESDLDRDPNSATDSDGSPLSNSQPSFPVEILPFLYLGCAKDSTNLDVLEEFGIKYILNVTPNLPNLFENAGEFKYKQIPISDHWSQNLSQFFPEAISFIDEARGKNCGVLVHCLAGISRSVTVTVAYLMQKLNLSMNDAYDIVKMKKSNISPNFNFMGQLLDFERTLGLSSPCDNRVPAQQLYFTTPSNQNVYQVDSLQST

By inhibition is commonly meant the relative decrease from the control value, in per cent. For the compound `Cc1ccc(OCc2nnc(NC(=O)c3ccco3)s2)c(C)c1`, in [1], the cell count amounted to 438. Also, the inhibition in [1] is -7.3% (inactive); in [2] it was 15.6% (inactive); in test [4], -1.12% (inactive); in test [9] it was -4.85% (inactive). Also, the nuclei count in [2] worked out at 106%. In addition, the z-score in test [3] (setting [10]) was -0.686; in test [3] (setting [11]), -0.603; in [3] (setting [12]), 0.0542. Besides, the fluorescence slope in test [5] is -0.308 (inactive). For the same compound, the NADPH fluorescence slope in test [6] was -1.3e-05 (inactive). Also, in test [7], the slope is 0.00608 (inactive). In [8], the call was inactive.

`Nc1ccc(Cl)cc1/C(=N/O)c1ccccc1`: in test [1], the cell count worked out at 337. The inhibition in test [1] is -13.8% (inactive); in test [2] it was -23% (inactive); in [4], 1.75% (inactive); in test [9], 16.2% (inactive). Besides, the nuclei count in test [2] was 65.2%. For the same compound, the z-score in test [3] (setting [10]) was 0.198; in test [3] (setting [11]) it was 0.536; in test [3] (setting [12]), -0.0149. Also, in test [5], the fluorescence slope was -0.451 (inactive). Besides, the NADPH fluorescence slope in test [6] is 9e-06 (inactive). For the same compound, in test [7], the slope is 0.00461 (inactive). The outcome in test [8] was inactive.

`CCCOc1ccc(/C(O)=C2/C(=O)C(=O)N(CCN(C)C)C2c2ccc(OC)c(OC)c2)cc1` (centres undefined): in [1], the cell count is 461. Also, the inhibition was -7.3% (inactive) in test [1], -136% (inactive) in test [2], 6.04% (inactive) in test [4] and 8% (inactive) in test [9]. The same compound had a nuclei count in test [2] of 167%. The z-score in test [3] (setting [10]) was -0.67; in test [3] (setting [11]), 0.995; in test [3] (setting [12]), 0.868. In addition, the fluorescence slope in test [5] was -0.411 (inactive). In addition, in test [6], the NADPH fluorescence slope is -6.1e-05 (inactive). Moreover, the slope in test [7] is 0.00495 (inactive). The result in test [8] was inactive.

`COc1cccc(NC(=O)CSC2=C(C#N)C(c3ccco3)C3=C(CCCC3=O)N2)c1` (centres undefined): in test [1], the cell count was found to be 474. For the same compound, the inhibition in test [1] was -0.1% (inactive); in [2], -19.9% (inactive); in [4], -3.98% (inactive); in [9], 2.98% (inactive). The compound further registered a nuclei count in [2] of 101%. The values for the z-score in test [3] (setting [10]), in test [3] (setting [11]) and in test [3] (setting [12]) were 0.0221, -0.732 and 2.07, respectively. For the same compound, in test [5], the fluorescence slope was -0.506 (inactive). For the same compound, the NADPH fluorescence slope in test [6] was -6.2e-05 (inactive). Moreover, the slope in test [7] was 0.00557 (inactive). In addition, the call in test [8] was inactive.

On to `CCOC(=O)CCc1c(C)c(C#N)c2[nH]c3ccccc3n2c1=O`, for which the cell count in test [1] came out at 536. For the same compound, the inhibition in test [1] was -1.4% (inactive); in [2], -8.6% (inactive); in [4] it was 15.9% (inactive); in test [9], 18.4% (inactive). This compound also registered a nuclei count in test [2] of 82.5%. The z-score in test [3] (setting [10]) was -0.186; in test [3] (setting [11]), -0.0675; in test [3] (setting [12]), -0.0374. Besides, the fluorescence slope in test [5] is -0.617 (inactive). The NADPH fluorescence slope in test [6] is -3.7e-05 (inactive). Moreover, the slope in test [7] is 0.00416 (inactive). Also, the outcome in [8] was “active; weak signal in gallbladder and intestine”.

As to `CCCCCc1nc2sc3c(c2c(=O)n1N)CCC3`, the cell count in [1] is 632. Moreover, the inhibition was -11.1% (inactive) in test [1], 46.3% (inactive) in test [2], -9.7% (inactive) in [4] and 68.1% (active) in test [9]. This compound registered a nuclei count in test [2] of 166%. The z-score was -1.49 in test [3] (setting [10]), 2.03 in test [3] (setting [11]) and 1.67 in test [3] (setting [12]). The fluorescence slope in test [5] is -0.507 (inactive). Also, in test [6], the NADPH fluorescence slope was -0.000102 (inactive). In addition, the slope in test [7] was 0.00473 (inactive). For the same compound, in [8], the call was inactive.

As to `Nc1nnc(CSc2ccc(Cl)cc2)s1`, in test [1], the cell count came out at 605. Besides, the inhibition is -14% (inactive) in test [1], 33.5% (inactive) in test [2], -7.86% (inactive) in test [4] and 6.7% (inactive) in [9]. For the same compound, the nuclei count in test [2] worked out at 171%. In addition, the z-score was 0.155 in test [3] (setting [10]), -0.0933 in test [3] (setting [11]) and -0.139 in [3] (setting [12]). Moreover, the fluorescence slope in [5] is -0.369 (inactive). Besides, the NADPH fluorescence slope in [6] was -4.8e-05 (inactive). The slope in test [7] was 0.00734 (inactive). The compound was called inactive in [8].

With `Cc1cc(C)cc(-n2c3nc4ccccc4nc3c3c(=O)n(Cc4ccco4)cnc32)c1`, the cell count in [1] is 319. Moreover, the inhibition in test [1] was -15.5% (inactive); in [2], -94.4% (inactive); in [4], 3.5% (inactive); in [9], -2.54% (inactive). Also, the nuclei count in [2] was 134%. Besides, the values for the z-score in test [3] (setting [10]), in test [3] (setting [11]) and in test [3] (setting [12]) were 0.126, -0.244 and -0.872, respectively. The fluorescence slope in test [5] was -0.396 (inactive). In addition, the NADPH fluorescence slope in [6] is -0.000101 (inactive). Besides, the slope in test [7] was 0.0051 (inactive). Moreover, in test [8], the outcome was inactive.

As for `C=CCn1c(=S)[nH]c2ccccc2c1=O`, the cell count in test [1] was 649. In addition, the inhibition in test [1] was 1.8% (inactive); in [2], -30.6% (inactive); in test [4], 5.57% (inactive); in [9] it was -14.1% (inactive). The same compound displayed a nuclei count in [2] of 130%. In addition, the z-score in test [3] (setting [10]) is -0.515; in test [3] (setting [11]) it was 0.859; in test [3] (setting [12]), 0.00467. In [5], the fluorescence slope is -0.46 (inactive). Also, the NADPH fluorescence slope in test [6] was -0.000371 (inactive). Also, in [7], the slope was 0.00865 (inactive). The compound was called inactive in [8].

Regarding `N=c1c2c(-c3ccccc3)c(-c3ccccc3)n(Cc3ccccc3)c2ncn1CCCn1ccnc1`, in [1], the cell count was 551. For the same compound, the inhibition was -6.7% (inactive) in test [1], 17.5% (inactive) in test [2], -1.75% (inactive) in [4] and 118% (active) in test [9]. In addition, the nuclei count in [2] came out at 142%. In addition, the values for the z-score in test [3] (setting [10]), in test [3] (setting [11]) and in [3] (setting [12]) were -0.862, 0.115 and -0.203, respectively. The fluorescence slope in test [5] was -0.292 (inactive). Besides, in [6], the NADPH fluorescence slope was 9.2e-06 (inactive). Further, in test [7], the slope was 0.00345 (inactive). Moreover, in test [8], the result was inactive.

Consider `Cc1oc2cc(O)cc(C)c2c(=O)c1-c1cnn(-c2ccccc2)c1`, for which the cell count in [1] worked out at 578. For the same compound, the inhibition in test [1] was -1.3% (inactive); in test [2], -189% (inactive); in test [4] it was 15.9% (inactive); in test [9], 20.5% (inactive). In addition, the nuclei count in test [2] was 149%. Besides, the z-score turned out to be 0.4 in test [3] (setting [10]), 1.63 in test [3] (setting [11]) and 0.0441 in test [3] (setting [12]). The fluorescence slope in [5] is -0.509 (inactive). Also, the NADPH fluorescence slope in [6] was -5.7e-05 (inactive). The slope in test [7] is 0.00468 (inactive). Also, the outcome in test [8] was inactive.

In the case of `Cn1c(=O)c2c(nc(OCc3cccnc3)n2Cc2ccccc2)n(C)c1=O`, the cell count in [1] turned out to be 599. For the same compound, the inhibition was 8.2% (inactive) in test [1], 3.5% (inactive) in test [2], -2.91% (inactive) in test [4] and -5.51% (inactive) in test [9]. In test [2], this compound showed a nuclei count of 138%. For the same compound, the z-score in test [3] (setting [10]) was 1.08; in test [3] (setting [11]) it was -0.258; in test [3] (setting [12]), 0.62. Moreover, the fluorescence slope in [5] was -0.517 (inactive). For the same compound, in test [6], the NADPH fluorescence slope is -0.000111 (inactive). Also, in [7], the slope was 0.00473 (inactive). In test [8], the compound was classed as inactive.

Take `C=C(Br)Cn1c(CCCC)nc2ccccc21`: in test [1], the cell count worked out at 496. Also, the inhibition in test [1] is -6.3% (inactive); in test [2] it was -117% (inactive); in test [4], 3.56% (inactive); in [9] it was 35.5% (inactive). The same compound returned a nuclei count in test [2] of 145%. In addition, the z-score in [3] (setting [10]) is 0.895; in test [3] (setting [11]), -1.74; in [3] (setting [12]) it was -1.25. Further, the fluorescence slope in test [5] was -0.492 (inactive). In addition, the NADPH fluorescence slope in [6] is -0.000115 (inactive). Besides, in test [7], the slope was 0.00483 (inactive). Besides, the compound was called inactive in test [8].
